Assay results as given in ChEMBL document CHEMBL5500387, “Design, synthesis of combretastatin A-4 piperazine derivatives as potential antitumor agents by inhibiting tubulin polymerization and inducing autophagy in HCT116 cells” (Eur J Med Chem, 2024).

Legend:
[1] = Octanol-water partition coefficient, log P of the compound at pH 7.4 at 4 mg measured after 24 hrs by liquid chromatography; type: physicochemical
In short: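 4 mg of compound was dissolved in 1 mL water-saturated n-octanol and held 24 h at room temperature, then centrifuged. The supernatant was mixed with an equal volume of octanol-saturated water, stood 24 h, centrifuged and the phases separated. Phase concentrations were measured by LC standard curves. log P = log(C_octanol/C_water). At least three independent runs.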

HCT-116 = experiment: Cytotoxicity against human HCT-116 cells assessed as inhibition of cell proliferation measured after 72 hrs by CCK-8 assay; type: functional, cell-based; details: HCT-116, 72 h
In short: (§1)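 Cells seeded at 2×10^3 per well and grown overnight in 10% FBS medium: HCT116 in McCoy's 5A, A549 and AGS in F-12K, SK-MES-1 in DMEM. Compounds added at varied concentrations with 0.1% DMSO control, 72 h at 37 °C. 10% CCK-8 for 2 h, then A450 read. Survival = (As−Ab)/(Ac−Ab)×100%. IC50 from curve fitting.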

AGS = experiment: Cytotoxicity against human AGS cells assessed as inhibition of cell proliferation measured after 72 hrs by CCK-8 assay; type: functional, cell-based; in short: as §1
[2] = Cytotoxicity against human NCM460 cells assessed as inhibition of cell proliferation measured after 72 hrs by CCK-8 assay; type: toxicity, cell-based
In short: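 NCM460 normal colonic epithelial cells seeded at 2×10^3 cells/well and grown overnight in RPMI-1640 with 10% FBS. Compounds added at a range of concentrations, 0.1% DMSO as negative control, 72 h at 37 °C. Read-out by CCK-8 (10%, 2 h) at 450 nm. Survival = (As−Ab)/(Ac−Ab)×100%; IC50 taken as concentration giving 50% inhibition of proliferation.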

SK-MES-1 = experiment: Cytotoxicity against human SK-MES-1 cells assessed as inhibition of cell proliferation measured after 72 hrs by CCK-8 assay; type: functional, cell-based; details: SK-MES-1, 72 h; in short: as §1
A549 = experiment: Cytotoxicity against human A549 cells assessed as inhibition of cell proliferation measured after 72 hrs by CCK-8 assay; type: functional, cell-based; details: A549, 72 h; in short: as §1

For COc1ccc(/C=C(/C(=O)N2CCN(c3ccc(C)cc3)CC2)c2cc(OC)c(OC)c(OC)c2)cc1O[C@H]1O[C@@H](CO)[C@H](O)[C@@H](O)[C@@H]1O, the logD at 24 h [1] was -0.538.
Work on COc1ccc(/C=C(/C(=O)N2CCN(Cc3ccc(C)cc3)CC2)c2cc(OC)c(OC)c(OC)c2)cc1O yielded an IC50 (HCT-116) of 1980 nM.
Molecule COc1ccc(/C=C(/C(=O)N2CCOCC2)c2cc(OC)c(OC)c(OC)c2)cc1O has an IC50 (HCT-116) of 926 nM.
In the case of COc1ccc(/C=C(/C(=O)N2CCCC2)c2cc(OC)c(OC)c(OC)c2)cc1O, the IC50 (HCT-116) is reported as 2480 nM.
With COc1ccc(/C=C\c2cc(OC)c(OC)c(OC)c2)cc1O [COMBRETASTATIN A4] the IC50 (AGS) was 74 nM, the logD at 24 h [1] was 2.14 and the IC50 at 72 h [2] was 11 nM. For the same molecule, the IC50 (SK-MES-1) was 7 nM.
In the case of COc1ccc(/C=C(/C(=O)N2CCS(=O)(=O)CC2)c2cc(OC)c(OC)c(OC)c2)cc1O, the IC50 (HCT-116) is reported as 1990 nM.
In the case of COc1ccc(/C=C(/C(=O)N2CCN(c3ccccc3C)CC2)c2cc(OC)c(OC)c(OC)c2)cc1O, the IC50 (HCT-116) is reported as 1580 nM.
Molecule COc1ccc(/C=C(/C(=O)N2CCN(c3ccc(Cl)cc3)CC2)c2cc(OC)c(OC)c(OC)c2)cc1O has an IC50 (HCT-116) of 593 nM, an IC50 (A549) of 366 nM and an IC50 (AGS) of 1110 nM. It also gave an IC50 (SK-MES-1) of 753 nM.
With COc1ccc(/C=C(/C(=O)N2CCN(Cc3cccc(C)c3)CC2)c2cc(OC)c(OC)c(OC)c2)cc1O the IC50 (HCT-116) was 3640 nM.
For COc1ccc(/C=C(/C(=O)N2CCN(c3ccc(Br)cc3)CC2)c2cc(OC)c(OC)c(OC)c2)cc1O, the IC50 (HCT-116) was 716 nM, the IC50 (A549) was 547 nM and the IC50 (AGS) was 1350 nM. For the same molecule, the IC50 (SK-MES-1) was 803 nM.
With COc1ccc(/C=C(/C(=O)N2CCN(c3ccc(C)cc3)CC2)c2cc(OC)c(OC)c(OC)c2)cc1O[C@H]1O[C@H](CO)[C@@H](O)[C@H](O)[C@@H]1O the logD at 24 h [1] was -0.638.
With COc1ccc(/C=C(/C(=O)N2CCNCC2)c2cc(OC)c(OC)c(OC)c2)cc1O the IC50 (HCT-116) was 735 nM.
In the case of COc1ccc(/C=C(/C(=O)N2CCN(c3ccc(C)cc3)CC2)c2cc(OC)c(OC)c(OC)c2)cc1O[C@H]1O[C@@H](CO)[C@@H](O)[C@@H](O)[C@@H]1O, the logD at 24 h [1] is reported as -0.432.
With COc1ccc(/C=C(/C(=O)N2CCN(c3ccc(C#N)cc3)CC2)c2cc(OC)c(OC)c(OC)c2)cc1O the IC50 (HCT-116) was 3350 nM.
In the case of COc1ccc(/C=C(/C(=O)N2CCN(c3ccc(F)cc3)CC2)c2cc(OC)c(OC)c(OC)c2)cc1O, the IC50 (HCT-116) is reported as 253 nM, the IC50 (A549) is reported as 270 nM and the IC50 (AGS) is reported as 531 nM. The IC50 (SK-MES-1) was 385 nM.
COc1ccc(/C=C(/C(=O)N2CCN(c3ccc(C)cc3)CC2)c2cc(OC)c(OC)c(OC)c2)cc1O[C@H]1O[C@@H](CO)[C@H](O[C@@H]2O[C@H](CO)[C@H](O)[C@H](O)[C@H]2O)[C@@H](O)[C@@H]1O gave a logD at 24 h [1] of -0.824.
With COc1ccc(/C=C(/C(=O)N2CCSCC2)c2cc(OC)c(OC)c(OC)c2)cc1O the IC50 (HCT-116) was 1150 nM.
With COc1ccc(/C=C(/C(=O)N2CCN(c3cccc(C)c3)CC2)c2cc(OC)c(OC)c(OC)c2)cc1O the IC50 (HCT-116) was 1770 nM.
COc1cccc(N2CCN(C(=O)/C(=C/c3ccc(OC)c(O)c3)c3cc(OC)c(OC)c(OC)c3)CC2)c1 gave an IC50 (HCT-116) of 1860 nM.
For COc1ccc(N2CCN(C(=O)/C(=C/c3ccc(OC)c(O)c3)c3cc(OC)c(OC)c(OC)c3)CC2)cc1, the IC50 (HCT-116) was 941 nM, the IC50 (A549) was 657 nM and the IC50 (AGS) was 882 nM. It also gave an IC50 (SK-MES-1) of 605 nM.
In the case of COc1ccc(/C=C(/C(=O)N2CCN(Cc3ccccc3C)CC2)c2cc(OC)c(OC)c(OC)c2)cc1O, the IC50 (HCT-116) is reported as 2850 nM.
Work on COc1ccc(/C=C(/C(=O)N2CCN(Cc3ccc(F)cc3)CC2)c2cc(OC)c(OC)c(OC)c2)cc1O yielded an IC50 (HCT-116) of 2100 nM.
Work on COc1ccc(/C=C(/C(=O)N2CCN(c3ccccc3Cl)CC2)c2cc(OC)c(OC)c(OC)c2)cc1O yielded an IC50 (HCT-116) of 1840 nM.
With COc1ccc(/C=C(/C(=O)N2CCN(c3ccc([N+](=O)[O-])cc3)CC2)c2cc(OC)c(OC)c(OC)c2)cc1O the IC50 (HCT-116) was 2770 nM.
COc1ccc(/C=C(/C(=O)N2CCN(Cc3ccc(Cl)cc3)CC2)c2cc(OC)c(OC)c(OC)c2)cc1O gave an IC50 (HCT-116) of 2690 nM.
COc1ccc(/C=C(/C(=O)N2CCN(c3ccccc3F)CC2)c2cc(OC)c(OC)c(OC)c2)cc1O showed an IC50 (HCT-116) of 1380 nM.
